p97 ATPase inh: inhibitors of human p97 ATPase, primary screen, biochemical | Transitional endoplasmic reticulum ATPase (Homo sapiens), P55072 | recombinant p97 ATPase, Kinase-Glo ATP luminescence, 3 h | inhibition, % at 8 µM | 220,000 tested, 0.42% active; in the data active = inhibition above about 15%;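 also: 0% = DMSO vehicle and 100% = wells lacking enzyme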
Target sequence (P55072 whole entry, looked up): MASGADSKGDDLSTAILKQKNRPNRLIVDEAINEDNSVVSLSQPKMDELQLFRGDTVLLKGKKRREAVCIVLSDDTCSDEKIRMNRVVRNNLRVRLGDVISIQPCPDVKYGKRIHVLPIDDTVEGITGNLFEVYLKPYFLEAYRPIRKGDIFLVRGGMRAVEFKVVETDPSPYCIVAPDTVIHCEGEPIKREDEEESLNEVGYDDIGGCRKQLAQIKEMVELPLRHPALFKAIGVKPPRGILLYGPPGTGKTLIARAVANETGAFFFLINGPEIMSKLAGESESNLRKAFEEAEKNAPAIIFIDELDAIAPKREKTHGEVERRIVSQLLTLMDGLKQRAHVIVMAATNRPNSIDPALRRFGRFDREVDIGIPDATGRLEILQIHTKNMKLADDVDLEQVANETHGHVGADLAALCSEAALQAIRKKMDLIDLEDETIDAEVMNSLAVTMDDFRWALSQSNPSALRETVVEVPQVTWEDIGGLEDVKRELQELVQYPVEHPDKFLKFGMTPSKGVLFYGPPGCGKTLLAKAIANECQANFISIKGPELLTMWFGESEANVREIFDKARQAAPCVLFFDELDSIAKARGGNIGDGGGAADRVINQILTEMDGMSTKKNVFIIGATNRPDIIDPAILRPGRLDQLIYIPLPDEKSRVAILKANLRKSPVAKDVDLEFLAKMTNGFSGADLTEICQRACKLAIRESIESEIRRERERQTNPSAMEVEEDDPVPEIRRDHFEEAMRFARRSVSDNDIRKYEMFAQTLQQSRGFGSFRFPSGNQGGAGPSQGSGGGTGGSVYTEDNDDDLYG
L929 necroptosis: inhibitors of zVAD-triggered necroptosis, primary screen, L929 cells. L929 zVAD necroptosis rescue, ATP luminescence, 24 h; with zVAD 60 µM. viability rescue, % at 10 µM. 220,000 tested, 0.38% active;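 active = activation, scaled between plate controls, above about 75%, limit read from the data; inactive = activation under that limit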;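 also: 0% = zVAD with DMSO and 100% = DMSO alone without zVAD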
PfM18AAP inh-1: PfM18AAP inhibitors, malaria aminopeptidase, primary screen, biochemical, QFRET, recombinant enzyme. AID 1822, 2009. M18 aspartyl aminopeptidase (Plasmodium falciparum 3D7). H-Glu-NHMec fluorogenic cleavage. inhibition, % at 7.35 µM. 290,000 tested, 1.2% active;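 active = inhibition above the campaign mean inhibition over all tested compounds plus 3 SD, cut at about 28% in these data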;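 also: 0% = plate median of test compound wells and 100% = 2 mM ZnCl2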
TNF necrop inh: inhibitors of TNF-alpha triggered necroptosis, primary screen, cell-based, Jurkat FADD-/-, single concentration. activation (protection from cell death), % at 10 µM. Jurkat FADD-/- TNF necroptosis rescue, ATP luminescence, 24 h; 0 = TNF only, 100 = no-TNF cells. 220,000 tested, 0.068% active. AID 463075, 2010;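 active = activation, meaning protection from cell death, of at least 50% relative to plate controls; inactive = activation below 50%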;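 also: necroptosis triggered by 40 ng/mL TNF-alpha added together with compound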
Wee1 stabilizer: Wee1 degradation inhibitors, primary screen, cell-based, HeLa, Wee1K328M-luciferase, luminescence; Wee1-like protein kinase (Homo sapiens), P30291; AID 1321, 2008; reporter increase, % at 5 µM; HeLa Luc-Wee1K328M stability; 100% = proteasome inhibitor MG132 effect; 220,000 tested, 1.2% active;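 active = activation above the mean of all tested compounds plus 3 SD, set per screening run, cut at about 8.8% in these data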;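 also: cells exposed to compound for 20 h before luminescence read; 0% = DMSO alone and 100% = MG132 at 30 µM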
RBBP9 inhibitor: human RBBP9 inhibitors, primary screen, biochemical, fluorescence polarization, FP-Rh probe, HTS. Serine hydrolase RBBP9 (Homo sapiens), O75884. recombinant RBBP9. inhibition, % at 7.94 µM. 220,000 tested, 0.2% active. AID 1515, 2009;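 active = inhibition above the campaign mean of all tested compounds plus 3 SD, cut at about 14% in these data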;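 also: plate controls were DMSO wells with RBBP9 for no effect and wells lacking RBBP9 protein for full effect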
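system = RBBP9 protein | input = RBBP9 at 2.5 µM in dispensed solution, before mixing | measured by = fluorescence polarization (mP), excitation 525 nm, emission 598 nm | incubation = enzyme-compound preincubation 30 min, then probe labeling 45 min, 25 °C | buffer or medium = Tris-NaCl-Pluronic buffer, pH 8.0 | compound = single dose 7.94 µM | also added = FP-Rh probe, 375 nM dispensing solution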
PfM18AAP inh-2: PfM18AAP inhibitors, malaria aminopeptidase, confirmation, biochemical, QFRET, recombinant enzyme, triplicate. H-Glu-NHMec fluorogenic cleavage. shares compounds with PfM18AAP inh-1. inhibition, % at 7.35 µM. 2,400 tested, 28% active. AID 2170, 2009;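 active = mean inhibition over replicate wells above the hit cutoff set for the earlier primary screen, cut at about 29% in these data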;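 also: 0% = median of test compound wells and 100% = 2 mM ZnCl2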
CTSL1 confirm: cathepsin L1 inhibitors, retest, confirmation, counter-screen for PFM18AAP inhibitor project, biochemical, QFRET, triplicate | purified cathepsin L1, Z-Leu-Arg-MCA fluorescence | inhibition, % at 5.96 µM | 2,400 tested, under 10 active | AID 2178, 2009 | shares compounds with PfM18AAP inh-1;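 active = average inhibition across replicates above the hit cutoff set in the earlier primary screen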;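 also: 0% = median of test compound wells and 100% = Z-Phe-Ala-diazomethylketone 1 µM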
Numbers without * were called inactive. Hits are enriched below; roughly 2.7% of the tested compounds scored in any of these assays.

Results for O=C(O)c1ccc(O)c(O)c1 ?
p97 ATPase inh: 7; L929 necroptosis: 1; PfM18AAP inh-1: 79*; TNF necrop inh: 4; Wee1 stabilizer: -3; RBBP9 inhibitor: 3; PfM18AAP inh-2: 65*; CTSL1 confirm: -6

How did CCN(CC)C(=O)CSc1nc2cc3c(cc2c(=O)n1Cc1ccc2c(c1)OCO2)OCO3 do in these assays?
p97 ATPase inh: 7; L929 necroptosis: 1; PfM18AAP inh-1: -4; TNF necrop inh: 3; Wee1 stabilizer: 0; RBBP9 inhibitor: 1

How did CC1(C)CC(NC(=S)Nc2ccc(S(N)(=O)=O)cc2)CC(C)(C)N1 do in these assays?
p97 ATPase inh: 3; L929 necroptosis: 2; PfM18AAP inh-1: 2; TNF necrop inh: 0; Wee1 stabilizer: 3; RBBP9 inhibitor: -8

What do the screens show for `CCCCCCOc1ccc(C(=O)n2cnc(N)n2)cc1`?
p97 ATPase inh: -3; L929 necroptosis: 1; PfM18AAP inh-1: 44*; TNF necrop inh: 0; Wee1 stabilizer: -2; RBBP9 inhibitor: -8; PfM18AAP inh-2: 41*; CTSL1 confirm: -1

What do the screens show for `CCn1c(O)c(/C=N/n2cnnc2)sc1=S`?
p97 ATPase inh: 7; L929 necroptosis: 0; PfM18AAP inh-1: 59*; TNF necrop inh: 0; Wee1 stabilizer: -3; RBBP9 inhibitor: -10; PfM18AAP inh-2: 57*; CTSL1 confirm: 2

What do the screens show for `COc1cc(-c2nc(=S)[nH][nH]2)cc(OC)c1OC`?
p97 ATPase inh: 5; L929 necroptosis: 8; PfM18AAP inh-1: 35*; TNF necrop inh: 0; Wee1 stabilizer: -4; RBBP9 inhibitor: -3; PfM18AAP inh-2: 26; CTSL1 confirm: -6

What do the screens show for `COc1cc(/C=N/NC(=O)C(=O)Nc2ccccn2)ccc1O`?
p97 ATPase inh: -9; L929 necroptosis: 0; PfM18AAP inh-1: 11; TNF necrop inh: 0; Wee1 stabilizer: -3; RBBP9 inhibitor: -14

What do the screens show for `Cc1ccc(Cl)cc1NC(=S)N(Cc1ccccc1)Cc1cccnc1`?
p97 ATPase inh: -1; L929 necroptosis: 0; PfM18AAP inh-1: 5; TNF necrop inh: -1; Wee1 stabilizer: -2; RBBP9 inhibitor: 3

Results for Cc1cc(SCC(=O)N/N=C/c2ccc(O)c(O)c2)c(C)cc1Br ?
p97 ATPase inh: 11; L929 necroptosis: 3; PfM18AAP inh-1: 54*; TNF necrop inh: -9; Wee1 stabilizer: -3; RBBP9 inhibitor: -7; PfM18AAP inh-2: 36*; CTSL1 confirm: -3

Results for Cc1c(Cl)cccc1NC(=O)Nn1cnnc1 ?
PfM18AAP inh-1: 82*; PfM18AAP inh-2: 65*; CTSL1 confirm: 1

What do the screens show for `O=C(CCC(=O)OCC(=O)c1ccc([N+](=O)[O-])cc1)NC1CCCCC1`?
p97 ATPase inh: 3; L929 necroptosis: 0; PfM18AAP inh-1: 34*; TNF necrop inh: -3; Wee1 stabilizer: 2; RBBP9 inhibitor: 1; PfM18AAP inh-2: -8; CTSL1 confirm: -12

Results for Cc1ccc(-n2c(-c3ccccc3)c[n+]3c2CCc2ccccc2-3)c(C)c1 ?
p97 ATPase inh: 2; L929 necroptosis: -2; PfM18AAP inh-1: 2; TNF necrop inh: -5; Wee1 stabilizer: -2; RBBP9 inhibitor: -11

Source: PubChem BioAssay (several laboratories)
